Measurements as given in ChEMBL document CHEMBL1671680, “Pradimicin S, a highly soluble nonpeptidic small-size carbohydrate-binding antibiotic, is an anti-HIV drug lead for both microbicidal and systemic use” (Antimicrob Agents Chemother, 2010).
Activity calls are given as the source filed them. The rule behind the calls is not given here.

Columns and labels:
[1] = test system: PBMC; experiment: Immunostimulatory activity against human PBMC assessed as RANTES production at 22 uM after 72 hrs; format: functional, cell-based
Summary of the method: (§1)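 Unstimulated PBMCs and PHA-blasts from three donors, in three independent experiments, cultured with test compound at 20 μg/ml (21 or 22 μM). Supernatants collected after 72 h. The cytokine profile was read on a Bio-Plex 27-plex human cytokine bead immunoassay, using beads coupled to cytokine-specific monoclonal antibodies and run per the kit instructions.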

[2] = test system: Human immunodeficiency virus 1; experiment: Antiviral activity against X4 tropic HIV-1 Bal infected in human PBMC assessed as inhibition of viral replication […] by ELISA; format: functional, organism-based; conditions: Human immunodeficiency virus 1, Bal
Summary of the method: (§2)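 PBMCs from healthy donors were stimulated with PHA (2 μg/ml) for 3 days, then seeded at 0.5 × 10^6 cells/well in RPMI 1640 with 10% FCS, IL-2 (25 U/ml) and compound. Virus was added at a final 250 pg p24/ml. Supernatant was taken at day 12 for p24 antigen ELISA.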

[3] = test system: Human immunodeficiency virus 1; experiment: Antiviral activity against HIV-1 3B infected in human MT4 cells assessed as inhibition of virus-induced cytopathicity after 7 days by trypan blue staining; format: functional, organism-based; conditions: Human immunodeficiency virus 1, 3B, MT4, 168 h
[4] = Cytotoxicity against human PBMC cells after 3 to 4 days; format: cell-based
[5] = test system: PBMC; experiment: Immunostimulatory activity against human PBMC assessed as suppression of RANTES production at 22 uM after 72 hrs; format: functional
[6] = test system: PBMC; experiment: Immunostimulatory activity against human PBMC assessed as IL-2 production at 21 uM after 72 hrs; format: functional, cell-based; summary of the method: as §1
[7] = test system: PBMC; experiment: Immunostimulatory activity against human PBMC assessed as MIP-1beta production at 22 uM after 72 hrs; format: functional, cell-based; summary of the method: as §1
[8] = test system: PBMC; experiment: Immunostimulatory activity against human PBMC assessed as IL-6 production at 21 uM after 72 hrs; format: functional, cell-based; summary of the method: as §1
[9] = test system: Human immunodeficiency virus 1; experiment: Ratio of EC90 to EC50 for R5 tropic HIV-1 clade C isolate ETH2220 infected in human PBMC; format: functional
Summary of the method: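 PBMCs from healthy donors were PHA-stimulated (2 μg/ml, 3 days, 37°C), then seeded at 0.5 × 10^6 per well with compound dilutions in RPMI 1640 with 10% FCS and IL-2 (25 U/ml). Virus was added at 250 pg p24 or p27/ml final. On day 12, supernatant HIV-1 p24 or HIV-2 p27 was measured by ELISA, giving EC50 and EC90.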

[10] = test system: PBMC; experiment: Immunostimulatory activity against human PBMC assessed as suppression of PDGF production at 22 uM after 72 hrs; format: functional
[11] = test system: PBMC; experiment: Immunostimulatory activity against human PBMC assessed as GM-CSF production at 22 uM after 72 hrs; format: functional, cell-based
[12] = test system: PBMC; experiment: Immunostimulatory activity against human PBMC assessed as MIP-1alpha production at 22 uM after 72 hrs; format: functional, cell-based; summary of the method: as §1
[13] = Cytotoxicity against human U87 cells after 3 to 4 days; format: cell-based, U-87MG ATCC
Summary of the method: (§3)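 Cells seeded at 20,000–75,000 per well with compound dilutions, incubated 3–4 days at 37°C, and counted on a Coulter particle counter; CC50 is the concentration inhibiting proliferation by 50%.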

[14] = test system: Human immunodeficiency virus 1; experiment: Antiviral activity against X4 tropic HIV-1 3B infected in human Raji cells expressing DC-SIGN gene assessed as prevention of syncytium formation between persistently HIV-1 3B-infected Raji cells and uninfected human C8166 cells after 36 to 42 hrs by microscopic analysis; format: functional, organism-based; conditions: Human immunodeficiency virus 1, 3B
Summary of the method: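 Raji/DC-SIGN cells exposed 60 min to HIV-1 IIIB (2.2 × 10^6 pg/ml p24), washed by two centrifugations, then plated with compound dilutions and C8166 cells (10^7/ml, 50 μl); cocultures at 37°C scored microscopically for syncytia at ~36–48 h.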

[15] = test system: PBMC; experiment: Immunostimulatory activity against human PBMC assessed as IL-6 production at 22 uM after 72 hrs; format: functional, cell-based; summary of the method: as §1
[16] = test system: Human immunodeficiency virus 1; experiment: Binding affinity to HIV-1 HXB2 gp41 assessed as association rate constant after 6 mins by SPR analysis in presence of 10 mM CaCl2
[17] = test system: Human immunodeficiency virus 1; experiment: Antiviral activity against HIV-1 3B infected in human CEM cells assessed as inhibition of virus-induced cytopathicity after 3 to 4 days by microscopic analysis; format: functional, organism-based; conditions: Human immunodeficiency virus 1, 3B, CCRF-CEM
Summary of the method: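 CEM or C8166 cells at 5 × 10^5/ml infected with HIV-1 at 100 CCID50 per ml, then mixed 1:1 with compound dilutions and held at 37°C for 3–4 days. Giant cells were counted microscopically at ×100 against untreated infected cultures. EC50 is the concentration cutting syncytium formation by 50%.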

[18] = test system: Human immunodeficiency virus 1; experiment: Antiviral activity against R5 tropic HIV-1 clade A isolate UG273 infected in human PBMC assessed as inhibition of viral replication […] by ELISA; format: functional, organism-based; conditions: Human immunodeficiency virus 1, clade A isolate UG273; summary of the method: as §2
[19] = test system: PBMC; experiment: Immunostimulatory activity against human PBMC assessed as suppression of IL-2 production at 21 uM after 72 hrs; format: functional; summary of the method: as §1
[20] = Cytotoxicity against human C8166 cells after 3 to 4 days; format: cell-based; summary of the method: as §3
[21] = test system: Human immunodeficiency virus 1; experiment: Antiviral activity against R5 tropic HIV-1 Bal infected in human Raji cells expressing DC-SIGN gene assessed as inhibition of virus capture by Raji cells after 60 mins by ELISA; format: functional, organism-based; conditions: Human immunodeficiency virus 1, Bal, 1 h
[22] = test system: PBMC; experiment: Immunostimulatory activity against human PBMC assessed as FGF production at 21 uM after 72 hrs; format: functional, cell-based
Summary of the method: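 PBMCs and PHA blasts from three donors (three independent experiments) cultured with 21 μM compound; supernatants collected at 72 h; cytokines quantified with the Bio-Plex human 27-plex bead immunoassay.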

[23] = test system: PBMC; experiment: Immunostimulatory activity against human PBMC assessed as IL1-beta production at 21 uM after 72 hrs; format: functional, cell-based; summary of the method: as §1
[24] = test system: PBMC; experiment: Immunostimulatory activity against human PBMC assessed as suppression of PDGF production at 21 uM after 72 hrs; format: functional; summary of the method: as §1
[25] = test system: Human immunodeficiency virus 1; experiment: Antiviral activity against HIV-1 3B infected in human HUT78 cells assessed as prevention of syncytium formation between persistently HIV-1 3B-infected HUT-78 cells and uninfected SupT1 cells compound preexposed at pH 4 after 3 to 4 days by ELISA; format: functional, organism-based; conditions: SUP-T1
[26] = test system: PBMC; experiment: Immunostimulatory activity against human PBMC assessed as PDGF production at 22 uM after 72 hrs; format: functional, cell-based; summary of the method: as §1
[27] = test system: PBMC; experiment: Immunostimulatory activity against human PBMC assessed as IL-13 production at 22 uM after 72 hrs; format: functional, cell-based; summary of the method: as §1
[28] = test system: PBMC; experiment: Immunostimulatory activity against human PBMC assessed as IL-1ra production at 22 uM after 72 hrs; format: functional, cell-based; summary of the method: as §1
[29] = test system: Human immunodeficiency virus 1; experiment: Antiviral activity against X4 tropic HIV-1 clade D isolate UG270 infected in human PBMC assessed as inhibition of viral replication after 12 days by ELISA; conditions: Human immunodeficiency virus 1, clade D isolate UG270, 12 days
[30] = test system: PBMC; experiment: Immunostimulatory activity against human PBMC assessed as suppression of IL-15 production at 21 uM after 72 hrs; format: functional; summary of the method: as §1
[31] = Cytotoxicity against human Molt4 cells after 3 to 4 days; format: cell-based; conditions: MOLT-4 cells; summary of the method: as §3
[32] = test system: PBMC; experiment: Immunostimulatory activity against human PBMC assessed as MIP-1alpha production at 21 uM after 72 hrs; format: functional, cell-based; summary of the method: as §1

SMILES	Activity [1]	EC50 [2]	EC50 [3]	CC50 [4]	fold change (FC) [5]	Activity [6]	Activity [7]	Activity [8]	Ratio [9]	fold change (FC) [10]	Activity [11]	Activity [12]	CC50 [13]	EC50 [14]	Activity [15]	Ka [16]	EC50 [17]	EC50 [18]	fold change (FC) [19]	CC50 [20]	other results
CN[C@@H]1[C@H](O[C@@H]2O[C@H](CO)[C@@H](O)[C@H](OS(=O)(=O)O)[C@H]2O)[C@@H](O)[C@H](O[C@H]2c3cc(C)c(C(=O)N[C@H](C)C(=O)O)c(O)c3-c3c(cc4c(c3O)C(=O)c3cc(OC)cc(O)c3C4=O)[C@@H]2O)O[C@@H]1C [PRADIMICIN S]	inactive	5.3 µM	5 µM	> 230 µM	4	inactive	inactive	inactive	2	2	inactive	inactive	> 230 µM	5.1 µM	inactive	2.73 ×10³ /M/s	8.9 µM	15 µM	4	> 230 µM	IC50 [21]: 21 µM; Activity [22]: inactive; Activity [23]: inactive; fold change (FC) [24]: 2; Activity [25]: Active; Activity [26]: inactive; Activity [27]: inactive; Activity [28]: inactive; EC50 [29]: 18 µM; fold change (FC) [30]: 2; CC50 [31]: > 230 µM; Activity [32]: inactive
CN[C@@H]1[C@H](O[C@@H]2OC[C@@H](O)[C@H](O)[C@H]2O)[C@@H](O)[C@H](O[C@H]2c3cc(C)c(C(=O)N[C@H](C)C(=O)O)c(O)c3-c3c(cc4c(c3O)C(=O)c3cc(OC)cc(O)c3C4=O)[C@@H]2O)O[C@@H]1C [PRADIMICIN A]	inactive	2.2 µM	5.2 µM	> 50 µM	4	inactive	inactive	inactive	2	2	inactive	inactive	> 50 µM	5.4 µM	inactive	1.96 ×10³ /M/s	5.9 µM	5.9 µM	4	> 50 µM	IC50 [21]: 17 µM; Activity [22]: inactive; Activity [23]: inactive; fold change (FC) [24]: 2; Activity [25]: Active; Activity [26]: inactive; Activity [27]: inactive; Activity [28]: inactive; EC50 [29]: 3 µM; fold change (FC) [30]: 2; CC50 [31]: > 50 µM; Activity [32]: inactive
